Kir21 inh: inhibitors of mouse Kir2.1 inward-rectifier potassium channel; Inward rectifier potassium channel 2 (Mus musculus), P35561; HEK293-Kir2.1, FluxOR thallium flux fluorescence; hits give low values; B-score at 10 µM; 310,000 compounds, 0.85% hits; AID 1672, 2009;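 active = fluorescence ratio B-score at or below minus 3 SD of library scores, with starting-brightness B-score within 2 SD, cut at about -4.2 in these data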;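 note: channel flux triggered by added potassium and thallium sulfate stimulus; B-score of peak minus minimum fluorescence over baseline after thallium stimulus; more negative B-score means stronger Kir2.1 block with less thallium influx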
KCNQ1 pot: potentiators or activators of KCNQ1 channel, primary screen, cell-based, thallium flux, high-throughput. Potassium voltage-gated channel subfamily KQT member 1 (Homo sapiens), P51787. CHO-K1 KCNQ1, thallium flux FluxOR fluorescence; hits give high values. B-score at 10 µM. 310,000 compounds, 0.35% hits. AID 2648, 2010;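 active = fluorescence ratio B-score, a plate-corrected score, at least three library SD, with initial intensity B-score within 5 SD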
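assay system = CHO-K1 cells stably expressing KCNQ1 | medium = assay buffer, equal DMSO in all wells | timing = 37 °C overnight plating, 90-min dark dye load, 20-min compound pretreatment | measured by = kinetic FluxOR thallium fluorescence, 10-s 1-Hz baseline, 110-s post-stimulus read | measure = fluorescence change relative to baseline, converted to B score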
KCNK9 inh: KCNK9 potassium channel inhibitors, primary screen, HEK293 cells, thallium flux; Potassium channel subfamily K member 9 (Homo sapiens), Q9NPC2; FluxOR thallium flux fluorescence; hits give low values; B-score at 10 µM; 310,000 compounds, 1.2% hits; AID 488922, 2010;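 active = ratio B-score over 3 SD below the library mean, with starting fluorescence within 5 SD of its mean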;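 note: negative B-score means less thallium flux so channel inhibition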
hERG rescue: hERG rescue from dofetilide block, primary screen, cell-based, CHO-hERG, FluxOR thallium flux, dofetilide IC70; dofetilide IC70 present; 310,000 compounds, 0.51% hits; activation (rescue from dofetilide block), less the hit threshold, % at 10 µM;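 active = activation above the mean of controls blocked by dofetilide plus 5 SD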;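 note: thallium influx through hERG after potassium depolarization seen as dye fluorescence rise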
KCNK3 block: human KCNK3 channel inhibitors, primary screen, CHO cells, FluxOR thallium flux, B-score. FluxOR fluorescence; hits give low values. Potassium channel subfamily K member 3 (Homo sapiens), O14649. AID 602410, 2012. 340,000 compounds, 0.84% hits. B-score at 10 µM;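 active = B-score under library mean minus 4 SD, starting fluorescence ratio at most library mean plus 5 SD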;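 note: more negative B-score means stronger inhibition of thallium flux through KCNK3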
KCNQ1 block: inhibitors of human KCNQ1 channel, primary screen, cell-based, thallium flux, high-throughput; AID 2642, 2010; CHO-K1 KCNQ1, FluxOR thallium flux fluorescence; hits give high values; Potassium voltage-gated channel subfamily KQT member 1 (Homo sapiens), P51787; B-score at 10 µM; 310,000 compounds, 1.3% hits;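 active = compounds whose thallium flux B-score, printed positive for inhibition, exceeds three library SD while starting fluorescence stays within three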;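 note: channel opened by potassium depolarization with thallium stimulus after 20 min compound exposure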
KCNQ1 inh valid: KCNQ1 potassium channel inhibitors, confirmation, cell-based, Tl flux, duplicate; 1,600 compounds, 93% hits; shares compounds with KCNQ1 block; AID 588353, 2011; KCNQ1 cell line, FluxOR thallium flux fluorescence; inhibition, % at 10 µM;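 active = primary screen active, with duplicate mean exceeding buffer control mean plus 3 SD of buffer wells, cut at about 28% in these data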;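 note: 0% = buffer control ratio and 100% = XE991 inhibitor control ratio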
CHO Tl flux: thallium flux effects in parental CHO cells, counter-screen for KCNQ1 inhibitor project, cell-based, Tl flux. AID 588366, 2011. parental CHO-K1, FluxOR thallium flux fluorescence ratio; hits give low values; zero means no signal rise above baseline. 1,600 compounds, 21% hits. fluorescence ratio (Tl flux) at 10 µM. shares compounds with KCNQ1 block;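 active = mean of duplicate thallium-flux fluorescence ratios in parental host cells more than 5 SD below the buffer control mean, cut at about 0.38 in these data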;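 note: ratio is peak minus minimum fluorescence divided by baseline fluorescence; actives read low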
KCNQ1 ephys val: KCNQ1 channel inhibitors, confirmation, orthogonal assay, cell-based, automated electrophysiology; shares compounds with KCNQ1 block; KCNQ1-CHO cells, automated patch clamp current; calls only at 10 µM; 490 compounds, 20% hits; AID 624120, 2012;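 active = KCNQ1 current drop exceeding 3 SD of negative control wells, seen in both duplicate runs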;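 note: steady state current during a 2 s step from -80 to +40 mV; negative values mean current inhibition and positive values mean potentiation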
KCNQ2 inh: KCNQ2 channel inhibition, selectivity assay for KCNQ1 inhibitor project, cell-based. shares compounds with KCNQ1 block. KCNQ2 cells, FluxOR thallium flux fluorescence. inhibition, % at 10 µM. 1,600 compounds, 71% hits. AID 651746, 2012;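 active = mean percent inhibition of the KCNQ2 thallium signal more than 5 SD above the buffer-only control wells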;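 note: KCNQ2 expressed in CHO cells; 0% = buffer control wells and 100% = XE-991 inhibitor control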
Target sequence (O88943 whole entry, looked up): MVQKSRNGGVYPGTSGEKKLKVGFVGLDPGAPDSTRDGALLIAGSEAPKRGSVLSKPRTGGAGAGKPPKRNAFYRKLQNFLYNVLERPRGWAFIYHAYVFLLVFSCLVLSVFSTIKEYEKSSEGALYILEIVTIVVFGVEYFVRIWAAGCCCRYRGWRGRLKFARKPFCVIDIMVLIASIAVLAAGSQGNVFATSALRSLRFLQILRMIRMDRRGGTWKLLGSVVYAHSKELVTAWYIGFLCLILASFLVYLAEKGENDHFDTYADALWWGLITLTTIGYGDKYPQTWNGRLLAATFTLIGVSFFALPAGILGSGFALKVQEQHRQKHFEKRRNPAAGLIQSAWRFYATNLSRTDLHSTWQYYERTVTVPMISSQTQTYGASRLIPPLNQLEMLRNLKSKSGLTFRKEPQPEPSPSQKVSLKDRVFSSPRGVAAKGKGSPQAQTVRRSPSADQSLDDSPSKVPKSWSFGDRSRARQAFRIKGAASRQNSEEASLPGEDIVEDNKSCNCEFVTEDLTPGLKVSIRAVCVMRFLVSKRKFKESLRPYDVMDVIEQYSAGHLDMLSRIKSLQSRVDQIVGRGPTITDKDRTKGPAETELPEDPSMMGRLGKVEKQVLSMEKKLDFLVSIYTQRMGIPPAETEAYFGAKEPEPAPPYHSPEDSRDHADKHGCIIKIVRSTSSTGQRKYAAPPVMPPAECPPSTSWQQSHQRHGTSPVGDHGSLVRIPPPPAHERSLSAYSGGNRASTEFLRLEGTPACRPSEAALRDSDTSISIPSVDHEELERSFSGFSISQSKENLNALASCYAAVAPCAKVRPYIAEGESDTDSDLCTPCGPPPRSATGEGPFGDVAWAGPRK
KCNQ1 KCNE1 spec: KCNQ1/KCNE1 channel inhibition, selectivity assay for KCNQ1 inhibitor project, CHO-K1 cells, thallium flux, FluxOR; AID 652147, 2013; 1,600 compounds, 77% hits; FluxOR thallium flux fluorescence; inhibition, % at 10 µM; shares compounds with KCNQ1 block;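 active = mean percent inhibition of duplicate wells above the buffer-only control mean plus 3 SD of those controls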;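 note: 0% = buffer only wells and 100% = XE-991 inhibitor control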
KCNK3 inh conf: retest of human KCNK3 channel inhibitors, confirmation, CHO cells, FluxOR thallium flux, triplicate; 2,400 compounds, 99% hits; shares compounds with KCNK3 block; ratio percent of control, % at 10 µM; AID 651638, 2012; FluxOR fluorescence; 0% buffer, 100% carvedilol maximal block;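 active = ratio percent of control, averaged over triplicates, above buffer control mean plus 5 SD, cut at about 64% in these data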;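 note: ratio is the fluorescence rise from min to max over baseline after thallium stimulus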
KCNK3 uninduced: thallium flux inhibition in non-induced cells, primary screen, counter-screen for KCNK3 inhibitor project, cell-based, non-induced KCNK3 line, FluxOR thallium, triplicate; shares compounds with KCNK3 block; non-induced KCNK3 parental cells; hits give low values; thallium flux ratio (lower = more inhibition) at 10 µM; 2,400 compounds, 40% hits;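 active = thallium flux ratio, averaged over three wells, more than 5 SD below the buffer control mean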;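 note: host cells are CHO cells without KCNK3 induction; ratio is peak minus trough fluorescence over baseline then normalized to buffer controls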
An asterisk follows results filed as active; i = inactive; nt = no result given; + = active, no number. An excerpt weighted towards active compounds, which were near 3.7% of everything screened.

SMILES	Kir21 inh	KCNQ1 pot	KCNK9 inh	hERG rescue	KCNK3 block	KCNQ1 block	KCNQ1 inh valid	CHO Tl flux	KCNQ2 inh	KCNQ1 KCNE1 spec	KCNK3 inh conf	KCNK3 uninduced	others
COc1ccc(N2C(=O)C(Cl)=C(NCc3ccccc3)C2=O)cc1	-0.01	i	i	-7	i	i	nt	nt	nt	nt	nt	nt
N=NC(=O)c1ccccc1Nc1c(O)[nH]c2ccccc12	nt	nt	nt	nt	i	nt	nt	nt	nt	nt	nt	nt
O=C(Nc1ccc(Br)cc1)Nc1ccccc1Cl	0	i	-6.7*	-8	-8.7*	7*	34*	0.52	i	i	86*	i
CCN1C=C(Cc2ccccc2C)C2=C(C1)C(c1ccccc1C)C(C#N)=C(N)O2 (stereo not drawn)	-0.41	i	-6.7*	-21	-8.9*	12*	116*	0.32*	105%*	104%*	118*	0.13*
CC(C)(C)c1ccc(OCC(=O)Nc2ccncc2)c(Br)c1	0.95	i	i	-18	-8.8*	19*	142*	0.42	i	74%*	138*	0.12*	KCNQ1 ephys val=i
O=C(N/N=C/c1cc(Br)c(O)c(Br)c1)c1cc2c(ccc3ccccc32)o1	-3	i	i	-49	-11*	15*	160*	0.32*	130%*	+	136*	0.093*
CC(C)c1ccc2c(c1)C1(NN=C(c3ccccc3)S1)C(=O)N2 (stereo not drawn)	0.95	i	i	-22	-12*	18*	68*	0.35*	78%*	42%*	138*	0.095*
Fc1ccc(C2c3cccn3CCN2C(=S)Nc2cccc(F)c2)cc1 (stereo not drawn)	-0.41	i	-7.5*	-16	-10*	9*	118*	0.39	116%*	182%*	135*	0.15*	KCNQ1 ephys val=+
Cc1nc2ccc(S(=O)(=O)Nc3cccc(-c4nc5cccnc5s4)c3C)cc2s1	0.84	i	i	-21	-9.6*	12*	145*	0.32*	105%*	+	114*	i
COC(=O)c1sccc1NC(=O)CSc1ccccc1NS(=O)(=O)c1ccc(Cl)cc1	0.27	i	i	-1	i	i	nt	nt	nt	nt	nt	nt
CC(C)(C)c1ccc(C(=O)NCC(=O)NCC(C)(C)N2CCOCC2)cc1	nt	nt	nt	nt	i	nt	nt	nt	nt	nt	nt	nt
Cc1ccc(NC(=O)CSc2ccccc2)cc1S(=O)(=O)N1CCCCC1	nt	nt	nt	nt	i	nt	nt	nt	nt	nt	nt	nt
COc1ccc(CNc2nc3ccccc3n2C)c(OC)c1	-0.07	i	i	-11	i	i	nt	nt	nt	nt	nt	nt
CC(C)(C)C1CCC(C(=O)Nc2ccc(N3CCOCC3)cc2N2CCOCC2)CC1 (stereo not drawn)	nt	nt	nt	nt	i	nt	nt	nt	nt	nt	nt	nt
C/C(=N\NC(=O)c1ccc(COc2ccccc2)cc1)c1ccncc1	0.01	i	i	-12	i	i	nt	nt	nt	nt	nt	nt
CCN(CCCNC(=O)c1cc2c(-c3cccc(OC)c3)nn(C)c2s1)Cc1ccccc1	-3.9	i	i	-13	i	i	nt	nt	nt	nt	nt	nt
Cc1cccc(-n2ncc3c(N)ncnc32)c1	1.2	i	i	-4	i	i	nt	nt	nt	nt	nt	nt
O=C(c1cnc(N2CCN(c3ccccn3)CC2)c2ccccc12)N1CCN(c2cccc(Cl)c2)CC1	-0.04	i	i	-3	-9.3*	10*	102*	0.38*	119%*	130%*	97*	i
O=c1[nH]cnc2scc(-c3ccc(Br)cc3)c12	1.2	i	i	3	i	i	nt	nt	nt	nt	nt	nt
Cc1ccc(NC(=S)NCc2ccccc2)cc1S(=O)(=O)N1CCCCC1	-2.7	i	i	-11	-11*	6*	108*	0.52	62%*	i	116*	i	KCNQ1 ephys val=i
CCn1c2c(c(=N)c3c1CCC3)CCC2	0.12	i	i	-4	i	i	nt	nt	nt	nt	nt	nt
Cc1cc(O)cc(=O)n1Cc1ccccc1	0.06	i	i	0	i	i	nt	nt	nt	nt	nt	nt
Cc1cc(N2CCN(c3nc(-c4ccccc4)cs3)CC2)c2ccccc2n1	-2.1	i	i	-20	-14*	7*	130*	0.41	107%*	195%*	136*	0.13*	KCNQ1 ephys val=i
Cc1ccc(NC(=O)c2cc(-c3cccs3)nc3ccccc23)nc1	-0.53	i	i	-20	-11*	6*	88*	0.37*	121%*	196%*	111*	0.14*
CCOc1ccc(C(=O)OCCCN(C)C)cc1	0.04	i	i	-5	i	i	nt	nt	nt	nt	nt	nt
N#CC1=C(N)NC(SCc2ccc(Br)cc2)=C(C#N)C12CCCCC2	0.02	i	-6.8*	-13	-12*	18*	140*	0.31*	115%*	159%*	126*	0.13*
O=S(=O)(Nc1ccccc1O)c1ccc(-c2ccccc2)cc1	-2.2	i	i	-11	-11*	15*	136*	0.39	94%*	76%*	120*	i	KCNQ1 ephys val=i

Screens from PubChem.
